Source: PubChem BioAssay AID2097 (Broad Institute, 2009)
Hit rate of the full screen: of about 300,000 compounds, about 120 (0.04%) were called active. The list comes from a sample in which actives are over-represented; it also holds similar structures and randomly drawn compounds. Unmarked numbers belong to inactive results.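 The calls were made as follows: active = more than half of replicate wells score below -50%, meaning over 50% inhibition versus plate controls; inconclusive = some replicates but at most half score below -50%; inactive = no replicate scores below -50%.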

What follows are compounds tested against Glycogen synthase kinase-3 beta (Homo sapiens) (UniProt P49841) (assay: human GSK3beta kinase inhibitors, primary screen, biochemical, cell-free homogeneous, HTS (AID 2097;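 also: 0% = median DMSO wells and -100% = median GW8510 positive control wells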)). Settings: GST-GSK3beta kinase, ADP-Glo luminescence, 60 min; at 10 µM; active compounds read low.
Procedure, shortened: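 test system = GST-tagged human GSK3beta kinase, cell-free | reagent = 25 µM ATP with peptide substrate | dosing = one dose of 10 µM per compound | schedule = 60 min reaction, RT | detection = luminescent ADP-Glo measurement of ADP formed | control set = DMSO neutral wells and GW8510 at 20 µM as positive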

Glycogen synthase kinase-3 beta (Homo sapiens), sequence (P49841 whole entry, looked up): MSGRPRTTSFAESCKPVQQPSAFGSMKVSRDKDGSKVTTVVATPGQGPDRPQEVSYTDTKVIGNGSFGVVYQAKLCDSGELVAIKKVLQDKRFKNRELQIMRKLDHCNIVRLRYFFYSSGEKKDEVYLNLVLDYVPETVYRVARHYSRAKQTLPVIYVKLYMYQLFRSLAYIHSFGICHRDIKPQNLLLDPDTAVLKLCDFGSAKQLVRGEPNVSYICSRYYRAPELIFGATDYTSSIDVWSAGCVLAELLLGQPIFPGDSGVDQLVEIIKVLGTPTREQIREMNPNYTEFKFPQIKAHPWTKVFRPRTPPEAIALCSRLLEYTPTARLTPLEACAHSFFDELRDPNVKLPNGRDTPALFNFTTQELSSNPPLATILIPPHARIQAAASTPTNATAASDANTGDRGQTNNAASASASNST

SMILES	activity score (negative = inhibition)
COc1ccc(-c2ccc(OC(=O)NC3CCS(=O)(=O)C3)cc2)cc1 (centres undefined)	1.32%
Cc1nc(SCC(=O)NC2CCCC2)[nH]c(=O)c1C	1.74%
CC(CCc1ccccc1)NCC(O)c1cccc([N+](=O)[O-])c1 (centres undefined)	0.339%
Cc1ccc(C2=NN(C)c3nc4ccccc4n3C2)cc1	1.54%
COc1ccccc1NC(=O)CCC(=O)N1CC(C)Oc2ccc(C)cc21 (centres undefined)	-0.0566%
COc1ccc(C(=O)NC(C)Cn2nc(C)cc2C)cc1OC1CCN(C(C)=O)CC1 (centres undefined)	-1.16%
CC(=O)Nc1ccc(C(=O)Nc2cccc(S(=O)(=O)NC3=NCCC3)c2)cc1	1.23%
COc1ccc(NC(=O)C2CCC(CNS(=O)(=O)c3csc(C(N)=O)c3)CC2)cc1OC (centres undefined)	2.83%
COc1ccc(-n2nc(C(=O)NCC(=O)N3CCCCCC3)c3ccccc3c2=O)cc1Cl	-0.439%
CC1CC2=C(CC1/C=N/NC(N)=S)C(C)(C)CCC2 (centres undefined)	-1.32%
CCOc1ccccc1C(=O)NC1CC2CCCC(C1)N2Cc1ccccc1 (centres undefined)	1.55%
COCc1ccc(C(=O)N2CCc3c([nH]c4ccccc34)C2c2ccccn2)s1 (centres undefined)	1.6%
CN1C2CCC1/C(=C\c1ccccc1Cl)C(=O)/C2=C\c1ccccc1Cl	0.435%
COc1ccc(C)cc1Nc1n[n+](-c2ccccc2)c(-c2cccc(Cl)c2Cl)s1	1.38%
CC(C)(C)NC(=O)CN(C(=O)c1csnn1)c1ccccc1-c1ccccc1	-0.766%
COc1ccc(N(CC(=O)N2CCCCCC2)S(=O)(=O)c2ccccc2)cc1	-4.12%
COc1ccc2ccccc2c1CNCc1ccccn1	-4.15%
CC(C)Cc1ccc(C(C)C(=N)N)cc1 (centres undefined)	-0.885%
Nc1nonc1-n1nnc(C(=O)N/N=C\c2ccncc2)c1CN1CCCCC1	-94.2% (active)
Cc1ccc(NC(=O)Cn2cccc2C2=NC(c3ccccc3)CO2)c(C)c1 (centres undefined)	-1.16%
COc1ccc(CCc2nc(-c3cccs3)no2)cc1	2.12%
Cc1ccc(OCC(=O)Nc2ccc(C(=O)O)cc2NC(=O)COc2ccc(C)c(C)c2)cc1C	2.29%
O=[N+]([O-])c1ccccc1S(=O)(=O)Nc1cccc2cccnc12	0.31%

SMILES	activity score (negative = inhibition)
CC(=O)N1CC[n+]2c(-c3ccc([N+](=O)[O-])cc3)csc21	-0.11%
Oc1c(Cl)cc(Cl)cc1/C=N/c1ncn[nH]1	0.992%
COc1ccc(N(Cc2ccc(N(C)C)cc2)C(=O)c2ccc(S(C)(=O)=O)cc2)cc1	1.2%
COc1cc(/C=N\Nc2ccc([N+](=O)[O-])cn2)ccc1OCC(=O)O	-70.1% (active)
CCC(C)(C)NC(=O)C(c1cccc(OC)c1OC)N(CC(C)C)C(=O)CCC(=O)Nc1cc(C)on1 (centres undefined)	-2.19%
COc1ccccc1N1CCC(N2CCN(CC(C)(C)C)C(CCO)C2)CC1 (centres undefined)	-1.04%
CC(C)(C)NC(=O)CSC(=Nc1ccccc1F)NC#N	0.51%
COc1ccc(C2OCC3(CO2)SC(=O)NC3=O)cc1OC (centres undefined)	-1.61%
CCS(=O)(=O)c1ccc(-c2cccc(NC(=O)c3ccc(Br)o3)c2)nn1	2.73%
O=C1CCN(CCc2ccccc2)CCN1CCOc1ccccc1	3.91%
CC(C)(C)c1ccc(C(=O)NNC(=O)Cc2ccccc2)cc1	-1.05%
COC(=O)C1=NNC2(c3ccc(C)cc3)C(=O)N(c3cccc(C)c3C)C(=O)C12 (centres undefined)	1.69%
O=C(NCc1ccco1)C1CCCN1S(=O)(=O)c1ccccc1C(F)(F)F (centres undefined)	1.38%
NC(=O)C[n+]1cccc(C(N)=O)c1	2.13%
C=CCN1CCN(C(=O)CCCc2ccccc2)CC1	3.12%
COCCCNC(=O)CNC(=S)N(Cc1cc(OC)c(OC)c(OC)c1)C1CCCC1	-1.22%
COc1cc(C(=O)NCc2nnc(SCC(=O)Nc3nc4ccc(C)cc4s3)o2)cc(OC)c1OC	-2.02%
CN1CCN(/N=C2/C(=O)Nc3ccc([N+](=O)[O-])cc32)CC1	-63.8% (active)
CC1(C)Cc2ccccc2/C(=C/C(=O)c2ccccc2)N1	-1.05%
CSC1=NC2(C)CCCCC2C12C=CC(=O)C=C2 (centres undefined)	2.87%
OCCCNc1nccc(-c2cc(Nc3cccc(Cl)c3)ncn2)n1	-98.4% (active)
O=C(Nc1cccc(Cl)c1)Nc1ccccc1NS(=O)(=O)c1cccs1	1.54%
CCCCC(NC(=O)c1cccc(Br)c1)C(=O)O (centres undefined)	-0.419%

SMILES	activity score (negative = inhibition)
COc1ccc(C(=O)C2CCCN(C(=O)c3ccc(OC)o3)C2)c(C)c1 (centres undefined)	0.0837%
CC(=O)Nc1cccc(C(=O)OCC(=O)c2ccc3c(c2)OCO3)c1	0.7%
COc1ccccc1N(C)C(=O)c1cc(S(=O)(=O)N2CCc3ccccc32)cn1C	0.131%
CC(=O)N1CCSc2ccc(S(=O)(=O)N3CCC(C)CC3)cc21	1.34%
CCC1(c2ccccc2)NC(=O)N(CC(=O)Nc2ccccc2C(=O)NC2CCCC2)C1=O (centres undefined)	1.66%
CCOC(=O)C1=C(CC)Nc2ccccc2N=C1NC(=O)c1cccc(S(=O)(=O)N2CCCC2)c1	3.96%
Nc1nc(NCCCN2CCOCC2)nc(Nc2ccccc2)c1[N+](=O)[O-]	-73.5% (active)
CCOc1ccc(/C=N/Nc2nncc(-c3ccccc3)n2)cc1OC	-0.0724%
CCCCC1S/C(=N/N=C/c2cccs2)NC1=O (centres undefined)	0.416%
O=C(N/N=C/c1cccc(O)c1)c1cc2c(ccc3ccccc32)o1	-3.92%
COc1ccccc1CNC(=O)C1CCN(S(=O)(=O)c2ccc3c(c2)OCCO3)CC1	-1.16%
O=C(CSc1ccc(-c2ccc(-n3cccn3)cc2)nn1)Nc1ccc([N+](=O)[O-])cc1	-1.44%
O=CN1CCN(C(=O)c2ccc3c(c2)OCO3)CC1	2.93%
COC(=O)/C(=C\Nc1ccccc1)NC(=O)c1ccc(Cl)cc1Cl	1.73%
COc1ccc(C(=O)Oc2ccc(-c3nnco3)cc2)cc1S(=O)(=O)N1CCOCC1	2.99%
O=C(/C=C/c1cccc([N+](=O)[O-])c1)NCCSCc1ccco1	-1%
O=c1c2c(ncn1Cc1ccccc1)nc1n2CCC1	-1.79%
COc1ccc(Cl)cc1NC(=O)CN(C)C(=O)CCCc1c[nH]c2ccccc12	-0.853%
C=C(C)C(=O)O[C@H]1C/C(C)=C\C(=O)/C=C(\C)[C@H](O)[C@@H]2OC(=O)C(=C)[C@@H]21	2.58%
COc1ccc(S(=O)(=O)NCCCCOc2ccc(Cl)cc2)cc1	-0.131%
C1=C(N2CCOCC2)/C(=C/c2nc3ccccc3[nH]2)CC1	-1.13%
NNC(=O)c1nnn(-c2nonc2N)c1CN1CCCC1	2.11%
CC(C)n1cnc2c(Nc3cccc(Cl)c3)nc(N(CCO)CCCO)nc21	-11.5%

SMILES	activity score (negative = inhibition)
CCc1nnc(NC(=O)CSCc2cc(=O)n3cc(C)sc3n2)s1	1.76%
CCNC(=S)N(CCN(CC)CC)Cc1cc2cc3c(cc2[nH]c1=O)OCCO3	1.49%
O=C(OCc1nnc(-c2ccccc2)o1)c1cc(=O)[nH]c2ccccc12	-0.304%
Cc1ccc([N+](=O)[O-])cc1S(=O)(=O)N1CCCN(C)CC1	-1.01%
Cc1ccc(C2SCC(=O)N2c2ccccc2)cc1 (centres undefined)	-1.18%
COc1ccc(OC)c(-c2csc(NC(=O)C3=NNC(=O)CC3)n2)c1	-0.495%
O=C(Cc1ccccc1)NCC1OCCc2ccccc21 (centres undefined)	1.24%
O=C(NCc1cccnc1)c1cc(S(=O)(=O)N2CCOCC2)c(Cl)cc1Cl	-0.415%
CCS(=O)(=O)N1CCC(N2CCN(c3ccccc3)CC2)CC1	1%
CCN(CC)S(=O)(=O)c1ccc2c3c(cccc13)C(=O)S2	-2.37%
Cc1nn(-c2ccccc2)c2c1c(C)c(CCC(=O)NCC1CCCO1)c(=O)n2C (centres undefined)	-0.881%
COc1ccccc1C(=O)Nc1ccnn1C1CCN(C(=O)C(C)(C)C)CC1	-0.909%
Nc1nc(CC(=O)CSc2ccc(Cl)cc2)nc(Nc2ccc(F)cc2)n1	0.55%
COc1nc(Oc2ccc(=O)n(C)n2)nc(N(C)C)n1	0.382%
CCCc1ccc(OCC(O)CN2CCN(C(=O)OCC)CC2)cc1 (centres undefined)	4.1%
Nc1nonc1-n1nnc(C(=O)N/N=C/c2ccccc2O)c1CN1CCCC1	-36.9%
Cc1c(CCC(=O)N[C@@H](CC(C)C)C(=O)O)c(=O)oc2c(C)c3oc4c(c3cc12)CCCC4	-23.5%
CC(=O)c1ccc(NC(=S)N(Cc2ccccc2)C(C)C2CC2)cc1 (centres undefined)	-0.731%
O=[N+]([O-])c1ccc(NCCCN2CCOCC2)c(Cl)c1	-5.04%
Cc1ccc(OCCNC(=O)CNC(=O)c2ccc(C)c(C)c2)cc1	-1.65%
